Results from ChEMBL document CHEMBL4613213, “Anibamine and Its Analogues: Potent Antiplasmodial Agents from Aniba citrifolia” (J Nat Prod, 2020).
The source made the active and inactive calls. The calls are words filed in the database; no cut-off is given here.

Legend:
[1] = test system: Plasmodium falciparum; assay: Antiplasmodial activity against Plasmodium falciparum Dd2 assessed as reduction in parasite growth after 72 hrs by SYBR Green 1 staining based assay; assay type: functional, organism-based
Procedure, shortened: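 Dd2 cultures started at ring stage, 1% hematocrit and 1% parasitemia. Grown 72 h at 37 °C in 5% CO2/5% O2/90% N2 across increasing drug concentrations. Viability read by SYBR Green I DNA quantitation in lysis buffer. IC50 from nonlinear regression; mean of three independent determinations, each in triplicate, ± SEM.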

[2] = test system: A2780; assay: Cytotoxicity against human A2780 cells assessed as reduction in cell viability after 2 days by AlamarBlue assay; assay type: ADME, cell-based; details: A2780, 48 h
[3] = test system: Plasmodium falciparum; assay: Antiplasmodial activity against Plasmodium falciparum Dd2 ring stage form infected in erythrocytes assessed as reduction in parasite growth at 0.5 uM after 6 to 72 hrs by Giemsa staining based light microscopic method; assay type: functional, organism-based
Procedure, shortened: (§1)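 Compound added at ring stage (2–4 h post-invasion). Development followed on Giemsa-stained thin blood smears after 6, 24, 48 and 72 h of treatment and compared with untreated controls. Two or more independent experiments.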

[4] = test system: Plasmodium falciparum; assay: Antiplasmodial activity against Plasmodium falciparum Dd2 schizonts form infected in erythrocytes assessed as reduction in reinvasion at 0.5 uM after 6 hrs by Giemsa staining based light microscopic method; assay type: functional, organism-based
Procedure, shortened: (§2)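 Compound added at schizont stage (40–42 post-invasion). Morphology assessed on Giemsa-stained thin blood smears at 6, 24 and 48 h of treatment and compared with untreated controls. Two or more independent experiments.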

[5] = test system: Plasmodium falciparum; assay: Antiplasmodial activity against Plasmodium falciparum Dd2 schizonts form infected in erythrocytes assessed as reduction in ring stage formation at 0.5 uM after 6 hrs by Giemsa staining based light microscopic method; assay type: functional, organism-based; procedure, shortened: as §2
[6] = test system: Plasmodium falciparum; assay: Antiplasmodial activity against Plasmodium falciparum Dd2 ring stage form infected in erythrocytes assessed as reduction in reinvasion at 0.5 uM after 48 to 72 hrs by Giemsa staining based light microscopic method; assay type: functional, organism-based; procedure, shortened: as §1
[7] = test system: Plasmodium falciparum; assay: Antiplasmodial activity against Plasmodium falciparum Dd2 schizonts form infected in erythrocytes assessed as reduction in parasite growth at 0.5 uM after 6 hrs by Giemsa staining based light microscopic method; assay type: functional, organism-based; procedure, shortened: as §2
[8] = Hemolytic activity in human RBC; assay type: cell-based, Erythrocyte; details: human red blood cells (erythrocytes)
[9] = Cytotoxicity against mouse 3T3 cells by neutral red uptake assay; assay type: cell-based; details: NIH3T3 cells, read-out: TC50 (the source's name)
[10] = test system: Plasmodium falciparum; assay: Antiplasmodial activity against Plasmodium falciparum Dd2 schizonts form infected in erythrocytes assessed as reduction in trophozoites formation at 1 uM after 48 hrs by Giemsa staining based light microscopic method; assay type: functional, organism-based; procedure, shortened: as §2
[11] = test system: Plasmodium falciparum; assay: Antiplasmodial activity against Plasmodium falciparum Dd2 schizonts form infected in erythrocytes assessed as reduction in parasite growth at 1 uM after 6 hrs by Giemsa staining based light microscopic method; assay type: functional, organism-based; procedure, shortened: as §2
[12] = test system: Plasmodium falciparum; assay: Antiplasmodial activity against Plasmodium falciparum Dd2 schizonts form infected in erythrocytes assessed as morphological defects formation at 1 uM after 48 hrs by Giemsa staining based light microscopic method; assay type: functional, organism-based; procedure, shortened: as §2
[13] = test system: Plasmodium falciparum; assay: Antiplasmodial activity against Plasmodium falciparum Dd2 schizonts form infected in erythrocytes assessed as reduction in ring stage formation at 1 uM after 6 hrs by Giemsa staining based light microscopic method; assay type: functional, organism-based; procedure, shortened: as §2
[14] = test system: Plasmodium falciparum; assay: Antiplasmodial activity against Plasmodium falciparum Dd2 schizonts form infected in erythrocytes assessed as reduction in reinvasion at 1 uM after 6 hrs by Giemsa staining based light microscopic method; assay type: functional, organism-based; procedure, shortened: as §2
[15] = test system: Plasmodium falciparum; assay: Antiplasmodial activity against Plasmodium falciparum Dd2 ring stage form infected in erythrocytes assessed as reduction in reinvasion at 1 uM after 48 to 72 hrs by Giemsa staining based light microscopic method; assay type: functional, organism-based; procedure, shortened: as §1
[16] = test system: Plasmodium falciparum; assay: Antiplasmodial activity against Plasmodium falciparum Dd2 ring stage form infected in erythrocytes assessed as reduction in parasite growth at 1 uM after 6 to 72 hrs by Giemsa staining based light microscopic method; assay type: functional, organism-based; procedure, shortened: as §1
[17] = Plasmodium falciparum, Dd2, 72 h, read-out: IC50

With `CCCCCCCC/C=C\c1c(C)cc(CCCOC)nc1C` the IC50 [1, 17] was 6.3 µM.

Compound `C=CCOc1cc2c(cc1OC)[C@H](C)[C@@H](c1ccc3c(c1)OCO3)O2` has an IC50 [1, 17] of 30 µM and an IC50 [2] of 10 to 50 µM.

With `CCCCCCCC/C=C/c1c(C)c(CCCCCCCCCC)c2[n+](c1C)CCC2` the IC50 [1, 17] was 0.244 µM and the IC50 [2] was 0.241 µM.

For `CCCCCCCC/C=C/c1c(C)cc2[n+](c1C)CCC2`, the Activity [3] was “inactive”, the Activity [4] was “inactive” and the IC50 [1, 17] was 0.171 µM. For the same compound, the Activity [5] was “inactive”, the Activity [6] was “inactive” and the Activity [7] was “inactive”.

`CCCCCCCC/C=C/c1c(C)cc(CCCOC)nc1C` showed an IC50 [1, 17] of 6.7 µM.

In the case of `CCCCCCCC/C=C/c1c(C)cc(C)[n+]2c1CCC2`, the Activity [3] is reported as “inactive”, the Activity [4] is reported as “inactive” and the IC50 [1, 17] is reported as 0.058 µM. The Activity [5] was “inactive”, the Activity [6] was “inactive” and the Activity [7] was “inactive”.

Work on `CCCCCCCC/C=C\c1c(C)c(/C=C\CCCCCCCC)c2[n+](c1C)CCC2` [AANIBAMINE] yielded an IC50 ([1]; read-out: IC50) of 0.11 µM and an HC50 [8] greater than 58 µM.

`CCCCCCCCCCc1c(C)cc(CCCOC)nc1C` showed an IC50 [1, 17] of 5.3 µM.

Work on `CCCCCCCC/C=C\c1c(C)c(/C=C\CCCCCCCC)c2[n+](c1C)CCC2` [ANIBAMINE] yielded an IC50 [1, 17] of 0.17 µM, an IC50 [2] of 0.223 µM and a CC50 [9] greater than 22 µM.

In the case of `CCCCCCCCCCc1c(C)cc(C)nc1C`, the IC50 [1, 17] is reported as greater than 20 µM.

With `CCCCCCCCCCc1c(C)c(CCCCCCCCCC)c2[n+](c1C)CCCCC2` the Activity [10] was “Active”, the IC50 [1, 17] was 0.077 µM and the Activity [11] was “inactive”. The HC50 [8] was greater than 58 µM, the Activity [12] was “Active” and the Activity [13] was “inactive”. The Activity [14] was “inactive”.

In the case of `CCCCCCCC/C=C/c1c(C)cc(C)nc1CCCOC`, the IC50 [1, 17] is reported as greater than 20 µM.

`COc1cc(C/C=C(\C)CCC=C(C)C)c(O)c(-c2cc3cc(OC)cc(C/C=C(\C)CCC=C(C)C)c3oc2=O)c1` gave an IC50 [1, 17] of 18.2 µM.

`C[C@@H]1CC[C@H]2[C@@H](C)C(=O)O[C@@H]3O[C@@]4(C)CC[C@@H]1[C@]32OO4` [ARTEMISININ] showed an IC50 [1, 17] of 0.0065 µM.

In the case of `C=CC[C@@]12C=C(OC)C(=O)C=C1O[C@H](c1ccc3c(c1)OCO3)[C@H]2C`, the IC50 [1, 17] is reported as greater than 30 µM and the IC50 [2] is reported as 10 to 50 µM.

Compound `CCCCCCCC/C=C/c1c(C)nc(CCCOC)c(/C=C/CCCCCCCC)c1C` has an IC50 [1, 17] greater than 20 µM.

With `C=CC[C@@]12C=C(OC)C(=O)[C@@H]([C@H](c3ccc4c(c3)OCO4)[C@H]1C)[C@H]2O` the IC50 [1] was “Not Active” and the IC50 [2] was 10 to 50 µM.

In the case of `CCCCCCCC/C=C\c1c(C)nc(CCCOC)c(/C=C\CCCCCCCC)c1C`, the IC50 [1, 17] is reported as 19.3 µM.

For `CCCCCCCC/C=C\c1c(C)cc2[n+](c1C)CCC2`, the IC50 [1, 17] was 0.142 µM, the Activity [11] was “inactive” and the Activity [13] was “inactive”. The Activity [15] was “inactive”, the Activity [14] was “inactive” and the Activity [16] was “inactive”.

Work on `C=CCc1c(O)c(OC)cc2c1O[C@H](c1ccc3c(c1)OCO3)[C@H]2C` yielded an IC50 [1, 17] of 30 µM and an IC50 [2] of 10 to 35 µM.
